Test results as given in the RNAGym collection of RNA variant scans (doi:10.1126/science.aae0568).
This sample holds only a part of the variants without activity.

B1: tRNA (parent)
chain: GUUCCGUUGGCGUAAUGGUAACGCGUCUCCCUCCUAAGGAGAAGACUGCGGGUUCGAGUCCCGUACGGAACG

Variants of: B1
Assay: yeast fitness relative to wild type (ratio to wild type); higher = fitter; tRNA-Arg(CCU), competitive growth, 37 C, YPD
Procedure, shortened: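 Start and end populations of a pooled competition were compared by 100-nucleotide paired-end sequencing of gene amplicons. The Saccharomyces cerevisiae strains carried tRNA-Arg(CCU) gene variants at the native genomic locus, synthesised with a 3% per-site mutation rate at 69 sites, and competed in YPD at 37°C for 24 hours in six parallel replicates. Darwinian fitness relative to wild type was based on the change in genotype frequencies. Genotypes required ≥ 100 starting reads, and estimates < 0.5 were set to 0.5.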

Variant | yeast fitness
C34U G44A C49A G56C C62A A65C | ≤ 0.5
C11A U19A C55A C61U | 0.605
C11G C30U C46G G58C | 0.617
G10A A37U G39A A57U | ≤ 0.5
U28G C34G G44C U64G | ≤ 0.5
C49U U54C | 0.864
A20G U26A | 0.884
C4G G6C A36C C62G C66A | ≤ 0.5
G38C G41A C61U | 0.553
G25C C33A A57U | 0.718
G52A G67U | 0.619
G6C U54C C66A | 0.6
C4U C24G U35C A57G | ≤ 0.5
C4A C27U | 0.901
G25C C31A A37C U47C C61U | 0.702
C4A A21U C27A G41C A70G | ≤ 0.5
G23C G39A C62G | ≤ 0.5
C11U U13A C30A C33A A57U | ≤ 0.5
C4A G18A U59G | 0.657
A15G A57U | 0.636
C5G G6C C33A A40U A70C | ≤ 0.5

Variant | yeast fitness
G10A C24U C55U C66U | 0.52
C31G C33A G48C | ≤ 0.5
C33G G51A | 0.626
G18C A45G G50U U53A | ≤ 0.5
C24G C27U C33U A45G G50C G68A | ≤ 0.5
C24U C49G G56C G58A | 0.57
A42C A43C C60G C61G C62U | ≤ 0.5
U2A C5A U53G | 0.514
U54C U59C | 0.714
C5A U7C | 0.655
A20U C29G C33U | 0.609
C24U U47C G48A C62G A69U | ≤ 0.5
G10C C24U C61G C66U A69U | ≤ 0.5
C5U U13G C33A A37C C61U | ≤ 0.5
G23A G48C | 0.759
U13C A37U C62A | ≤ 0.5
A15C C60U A69G | ≤ 0.5
C11U C34G A45C G51A A65U | ≤ 0.5
C11G G18A C24U | 0.542
C33A U53A C60G | 0.681
C31A A37C C46U | ≤ 0.5

Variant | yeast fitness
G10A C49U | 0.697
C27A U28C | 0.775
C11U A14G C31A A42G | ≤ 0.5
G12U G44C | 0.766
C24U U35C C55G A70U | 0.569
C30A C31U A45C C49U C55G | ≤ 0.5
G10C C11G C22A C30G U53A | 0.653
G44A C62G | 0.668
A21G G39U C62U | 0.527
U13A C29U A40C | 0.54
C4A G17A C27U C33U | ≤ 0.5
A36U C49G A69U | ≤ 0.5
G9A C34U C46A C61A C62U | ≤ 0.5
C4A G6A A45U G58A A65G | ≤ 0.5
C33U G39A G63A | ≤ 0.5
G12A A14U A57G C61U | ≤ 0.5
C4U U7A U8A A40U C61U | ≤ 0.5
A14G G23C C27A | ≤ 0.5
G10A C60A | 0.691
C34A G44A A57U | ≤ 0.5
G12C U26A C33A C34G | 0.55

Variant | yeast fitness
A14G C30U C46U G50A | 0.602
C5U C22U G23C A36G G67A | ≤ 0.5
G6A A43G A69U | 0.716
U13A A14G C30G | ≤ 0.5
G23C A65G A69U | 0.524
U16A U47G G48C | 0.536
G10A C33U A45U G48C U64A | ≤ 0.5
U7G U59G A69C | ≤ 0.5
U26C C27G C34U A37U A43G A45G | ≤ 0.5
A36U A45U C46U U53C | ≤ 0.5
G9A C11A G44A C46A | ≤ 0.5
A20C G38A C49A G58C A65G G68A A69C | 0.589
U2G G58A C60A C66G | 0.562
U13A C31G C33U A37C A65U | ≤ 0.5
U35A A57U A69U | ≤ 0.5
U2A G9A A45C | 0.682
U16A G23C | 0.699
A15C G56C | 0.685
A14U U26G C33A A40U A69U | ≤ 0.5
U7A C62U | 0.888
